From ChEMBL document CHEMBL5096186, “Design, Synthesis, and Biological Evaluation of Novel Pyrimido[4,5-b]indole Derivatives Against Gram-Negative Multidrug-Resistant Pathogens” (J Med Chem, 2021)
Converted amounts (≈) assume the structure as drawn.

How the values were obtained:
Staphylococcus aureus [1] = experiment: Antibacterial activity against methicillin-resistant Staphylococcus aureus strains 15 1 to 4 assessed as reduction in bacterial growth incubated for 18 to 20 hrs by CLSI based microdilution method; assay type: functional; details: time 18-20 hrs
Outline: (§1)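 Broth microdilution per CLSI. Compounds dissolved in DMSO (levofloxacin and meropenem in water) as 64 μg/mL stock, then serial twofold dilutions in broth giving 64 to 0.008 μg/mL. […] Clinical isolates tested as several strains per group; racemic GP-1 served as positive control; values given as MIC ranges.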

[2] = test system: Staphylococcus epidermidis; experiment: Antibacterial activity against methicillin-sensitive Staphylococcus epidermidis strains 15 1 to 4 assessed as reduction in bacterial growth incubated for 18 to 20 hrs by CLSI based microdilution method; assay type: functional; details: time 18-20 hrs; outline: as §1
[3] = test system: Staphylococcus epidermidis; experiment: Antibacterial activity against methicillin-resistant Staphylococcus epidermidis strains 15 1 to 4 assessed as reduction in bacterial growth incubated for 18 to 20 hrs by CLSI based microdilution method; assay type: functional; details: time 18-20 hrs; outline: as §1
Escherichia coli [4] = experiment: Antibacterial activity against ESBL-producing Escherichia coli ATCC 35218 strains 15 1 to 3 assessed as reduction in bacterial growth incubated for 18 to 20 hrs by CLSI based microdilution method; assay type: functional; details: time 18-20 hrs
Outline: (§2)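 CLSI broth microdilution. Compounds in DMSO (levofloxacin and meropenem in water), serial twofold dilutions in broth, 64 to 0.008 μg/mL. […] Results reported as MIC ranges across strains.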

Escherichia coli [5] = experiment: Antibacterial activity against Escherichia coli ATCC 35218 strains 15 1 to 3 assessed as reduction in bacterial growth incubated for 18 to 20 hrs by CLSI based microdilution method; assay type: functional; details: time 18-20 hrs; outline: as §2
Staphylococcus aureus [6] = experiment: Antibacterial activity against methicillin-sensitive Staphylococcus aureus strains 15 1 to 4 assessed as reduction in bacterial growth incubated for 18 to 20 hrs by CLSI based microdilution method; assay type: functional; details: time 18-20 hrs; outline: as §1
Pseudomonas aeruginosa [7] = experiment: Antibacterial activity against multidrug resistant Pseudomonas aeruginosa strains 15 1 to 3 assessed as reduction in bacterial growth incubated for 18 to 20 hrs by CLSI based microdilution method; assay type: functional; details: time 18-20 hrs; outline: as §1
Pseudomonas aeruginosa [8] = experiment: Antibacterial activity against wild type Pseudomonas aeruginosa ATCC 27853 assessed as reduction in bacterial growth incubated for 18 to 20 hrs by CLSI based microdilution method; assay type: functional; details: time 18-20 hrs; outline: as §2
Escherichia coli [9] = experiment: Antibacterial activity against ESBL-producing multidrug resistant Escherichia coli assessed as reduction in bacterial growth incubated for 18 to 20 hrs by CLSI based microdilution method; assay type: functional; details: time 18-20 hrs; outline: as §1
Klebsiella pneumoniae [10] = experiment: Antibacterial activity agains wild type Klebsiella pneumoniae ATCC BAA-2470 assessed as reduction in bacterial growth incubated for 18 to 20 hrs by CLSI based microdilution method; assay type: functional; details: time 18-20 hrs; outline: as §1
[11] = Metabolic stability in human liver microsome assessed as intrinsic clearance at 0.1 uM in presence of NADPH incubated upto 60 mins by LC-MS/MS analysis; assay type: ADME; details: microsomes, 1 h
Outline: (§3)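 Compound at 0.1 μM final, in 0.01% DMSO with 0.005% BSA. Incubated with rat or human liver microsomes at 0.33 mg/mL in 0.1 M Tris-HCl, pH 7.4, with 5 mM MgCl₂ and 1 mM NADPH, at 37 °C. Samples at 0, 7, 17, 30 and 60 min quenched with cold methanol and analysed by LC-MS/MS. Half-life, Cl_int and MF% derived as previously described.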

[12] = target: hERG (KCNH2) potassium channel (Homo sapiens, UniProt Q12809); experiment: Inhibition of hERG potassium channel assessed as maximum inhibition rate at 40 uM at -80 mV holding potential incubated for 120 seconds by whole cell-automated voltage clamp analysis assay relative to control; assay type: toxicity; details: time 120 sec
Chain of hERG (KCNH2) potassium channel (Q12809 whole entry): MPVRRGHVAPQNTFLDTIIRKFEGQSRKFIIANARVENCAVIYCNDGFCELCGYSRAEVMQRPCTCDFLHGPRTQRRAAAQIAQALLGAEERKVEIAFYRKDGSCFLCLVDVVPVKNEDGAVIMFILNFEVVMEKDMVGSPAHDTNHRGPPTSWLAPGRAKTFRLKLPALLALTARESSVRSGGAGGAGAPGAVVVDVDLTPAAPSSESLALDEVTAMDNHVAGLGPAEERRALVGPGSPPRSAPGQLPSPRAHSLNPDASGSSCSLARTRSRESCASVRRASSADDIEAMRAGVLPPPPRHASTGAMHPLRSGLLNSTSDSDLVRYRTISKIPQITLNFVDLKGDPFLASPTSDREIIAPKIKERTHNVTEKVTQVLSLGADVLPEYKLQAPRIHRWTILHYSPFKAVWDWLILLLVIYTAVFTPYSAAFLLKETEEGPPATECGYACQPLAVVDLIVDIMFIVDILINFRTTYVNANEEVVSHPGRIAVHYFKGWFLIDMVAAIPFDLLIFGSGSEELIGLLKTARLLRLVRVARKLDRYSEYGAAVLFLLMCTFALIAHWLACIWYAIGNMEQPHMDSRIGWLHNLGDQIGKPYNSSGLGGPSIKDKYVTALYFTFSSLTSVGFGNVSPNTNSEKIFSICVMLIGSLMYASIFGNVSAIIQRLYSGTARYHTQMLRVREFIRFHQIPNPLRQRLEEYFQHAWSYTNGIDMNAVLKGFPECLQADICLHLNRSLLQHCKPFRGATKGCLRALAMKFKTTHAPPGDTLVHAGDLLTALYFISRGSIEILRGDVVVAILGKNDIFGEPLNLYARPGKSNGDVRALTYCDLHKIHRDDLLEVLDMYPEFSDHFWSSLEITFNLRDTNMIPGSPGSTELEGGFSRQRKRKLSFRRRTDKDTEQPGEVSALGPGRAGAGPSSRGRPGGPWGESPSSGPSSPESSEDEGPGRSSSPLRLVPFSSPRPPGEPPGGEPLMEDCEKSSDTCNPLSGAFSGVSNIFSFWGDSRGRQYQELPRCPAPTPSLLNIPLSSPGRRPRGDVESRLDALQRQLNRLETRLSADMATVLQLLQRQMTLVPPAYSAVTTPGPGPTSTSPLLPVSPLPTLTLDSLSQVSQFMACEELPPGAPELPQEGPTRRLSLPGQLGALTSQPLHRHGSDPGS
Outline: (§4)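 Automated whole-cell patch clamp, holding potential −80 mV. Voltage protocol applied every 20 s. Baseline set with external solution containing 0.1% DMSO and stabilised 3 min. Compound applied until steady state, at least 3 min, then washout. Maximum tested concentration 40 μM, or 3 μM for cisapride as positive control.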

Klebsiella pneumoniae [13] = experiment: Antibacterial activity against KPC2-producing multidrug resistant Klebsiella pneumoniae assessed as reduction in bacterial growth incubated for 18 to 20 hrs by CLSI based microdilution method; assay type: functional; details: time 18-20 hrs; outline: as §1
[14] = Metabolic stability in human liver microsome assessed as elimination half life at 0.1 uM in presence of NADPH incubated upto 60 mins by LC-MS/MS analysis; assay type: ADME; details: liver microsomes, read-out: beta t1/2; outline: as §3
Pseudomonas aeruginosa [15] = experiment: Antibacterial activity against IMP4-producing multidrug resistant Pseudomonas aeruginosa assessed as reduction in bacterial growth incubated for 18 to 20 hrs by CLSI based microdilution method; assay type: functional; details: time 18-20 hrs; outline: as §1
Acinetobacter baumannii [16] = experiment: Antibacterial activity agains OXA23-producing multidrug resistant Acinetobacter baumannii assessed as reduction in bacterial growth incubated for 18 to 20 hrs by CLSI based microdilution method; assay type: functional; details: time 18-20 hrs; outline: as §1
[17] = Metabolic stability in rat liver microsome assessed as intrinsic clearance at 0.1 uM in presence of NADPH incubated upto 60 mins by LC-MS/MS analysis; assay type: ADME; details: microsomes, 1 h; outline: as §3
Escherichia coli [18] = experiment: Antibacterial activity against multidrug resistant wild type Escherichia coli NCTC 13353 assessed as reduction in bacterial growth incubated for 18 to 20 hrs by CLSI based microdilution method; assay type: functional; details: time 18-20 hrs; outline: as §1
[19] = target: Voltage-gated inwardly rectifying potassium channel KCNH2 (Homo sapiens, UniProt Q12809); experiment: Inhibition of hERG potassium channel assessed as […] at -80 mV holding potential incubated for 120 seconds by whole cell-automated voltage clamp analysis assay; assay type: toxicity; outline: as §4
Chain of Voltage-gated inwardly rectifying potassium channel KCNH2 (Q12809 whole entry): as above

Klebsiella pneumoniae [20] = experiment: Antibacterial activity agains wild type Klebsiella pneumoniae ATCC BAA-1705 assessed as reduction in bacterial growth incubated for 18 to 20 hrs by CLSI based microdilution method; assay type: functional; details: time 18-20 hrs; outline: as §2
[21] = Metabolic stability in human liver microsome assessed as metabolic bioavailability at 0.1 uM in presence of NADPH incubated upto 60 mins by LC-MS/MS analysis; assay type: ADME; details: liver microsomes; outline: as §3
[22] = Metabolic stability in rat liver microsome assessed as metabolic bioavailability at 0.1 uM in presence of NADPH incubated upto 60 mins by LC-MS/MS analysis; assay type: ADME; details: liver microsomes; outline: as §3
[23] = Metabolic stability in rat liver microsome assessed as elimination half life at 0.1 uM in presence of NADPH incubated upto 60 mins by LC-MS/MS analysis; assay type: ADME; details: liver microsomes, read-out: beta t1/2; outline: as §3
Escherichia coli [24] = experiment: Antibacterial activity against multidrug resistant wild type Escherichia coli ATCC BAA-2340 assessed as reduction in bacterial growth incubated for 18 to 20 hrs by CLSI based microdilution method; assay type: functional; details: time 18-20 hrs; outline: as §1
Acinetobacter baumannii [25] = experiment: Antibacterial activity against wild type Acinetobacter baumannii NCTC 13304 assessed as reduction in bacterial growth incubated for 18 to 20 hrs by CLSI based microdilution method; assay type: functional; details: time 18-20 hrs; outline: as §1

Compound	MIC (Staphylococcus aureus [1]) [µg/mL]	MIC [2] [µg/mL]	MIC [3] [µg/mL]	MIC (Escherichia coli [4]) [µg/mL]	MIC (Escherichia coli [5]) [µg/mL]	MIC (Staphylococcus aureus [6]) [µg/mL]	MIC (Pseudomonas aeruginosa [7]) [µg/mL]	MIC (Pseudomonas aeruginosa [8]) [µg/mL]	MIC (Escherichia coli [9]) [µg/mL]	MIC (Klebsiella pneumoniae [10]) [µg/mL]	MIC (Klebsiella pneumoniae [13]) [µg/mL]	MIC (Pseudomonas aeruginosa [15]) [µg/mL]	MIC (Acinetobacter baumannii [16]) [µg/mL]	MIC (Escherichia coli [18]) [µg/mL]	MIC (Klebsiella pneumoniae [20]) [µg/mL]	MIC (Escherichia coli [24]) [µg/mL]	MIC (Acinetobacter baumannii [25]) [µg/mL]	other results
CNc1cc(F)cc2c1[nH]c1nc(Oc3cnc(C)nc3)nc(N3CCC(=C(C)CN)CC3)c12	0.125 (≈ 0.27 µM)	0.03 (≈ 0.0649 µM)	< 0.008	2 (≈ 4.32 µM)	0.25 (≈ 0.541 µM)	0.125 (≈ 0.27 µM)	> 8											
CCC(CN)=C1CN(c2nc(Oc3ccc4c(c3)C(=O)NC4)nc3[nH]c4c(NC)cc(F)cc4c23)C1	0.5 (≈ 1.03 µM)	0.06 (≈ 0.123 µM)	0.06 (≈ 0.123 µM)	8 (≈ 16.4 µM)	> 8	0.5 (≈ 1.03 µM)	16 (≈ 32.8 µM)											
CCC(CN)=C1CN(c2nc(Sc3ccc(Br)cn3)nc3[nH]c4c(NC)cc(F)cc4c23)C1	0.5 (≈ 0.946 µM)	0.25 (≈ 0.473 µM)	0.25 (≈ 0.473 µM)	> 2	> 1	1 (≈ 1.89 µM)	> 16											
CCC(CN)=C1CN(c2nc(Oc3cnc(CO)nc3)nc3[nH]c4c(NC)cc(F)cc4c23)C1		< 0.008		0.5 (≈ 1.08 µM)	0.25 (≈ 0.538 µM)	< 0.008	> 4	4 (≈ 8.61 µM)	1 (≈ 2.15 µM)	2 (≈ 4.31 µM)	4 (≈ 8.61 µM)	> 8	1 (≈ 2.15 µM)	0.5 (≈ 1.08 µM)	8 (≈ 17.2 µM)	1 (≈ 2.15 µM)	1 (≈ 2.15 µM)	CLH [11]: 36.3 mL/min/g; inhibition at 2 min, 40 µM [12]: 30.9%; half-life at 0.1 µM [14]: 57.8 min; CLH [17]: 176.4 mL/min/g; IC50 [19]: > 40 µM; Fh at 1 h, 0.1 µM [21]: 35%; Fh at 1 h, 0.1 µM [22]: 20.1%; half-life at 0.1 µM [23]: 11.9 min
C[C@H]1COc2c(N3CCN(C)CC3)c(F)cc3c(=O)c(C(=O)O)cn1c23.C[C@H]1COc2c(N3CCN(C)CC3)c(F)cc3c(=O)c(C(=O)O)cn1c23.O [LEVOFLOXACIN]	16	0.125	> 4		≤ 0.03	0.25	0.5	2	8	16	≥ 32	4	4	32	64	4	4	
CNc1cc(F)cc2c1[nH]c1nc(Oc3cnc(C)nc3)nc(N3CCC(=CCN)CC3)c12	0.5 (≈ 1.11 µM)	0.25 (≈ 0.557 µM)	0.25 (≈ 0.557 µM)	8 (≈ 17.8 µM)	> 2	1 (≈ 2.23 µM)	≥ 16											
